Measurements taken from ChEMBL document CHEMBL4049455, “Discovery of a B-Cell Lymphoma 6 Protein-Protein Interaction Inhibitor by a Biophysics-Driven Fragment-Based Approach” (J Med Chem, 2017).
Calls of active or inactive are those of the source. No cut-off for these calls is given here.

Tests used:
[1] = target: T1, B-cell lymphoma 6 protein (Homo sapiens, UniProt P41182); assay: Binding affinity to recombinant RED-NHS labeled BCL6 BTB domain (unknown origin) expressed in Escherichia coli BL21 (DE3) after 10 mins by microscale thermophoresis method
[2] = target: T1, B-cell lymphoma 6 protein; assay: Binding affinity to captured wild-type human biotinylated Avi-tagged BCL6 BTB domain (5 to 129 amino acid residues) expressed in Escherichia coli BL21 (DE3) by SPR analysis
[3] = tested on: B-cell lymphoma 6 protein (Homo sapiens), P41182 [C8Q,C67R,C84N]; assay: Binding affinity to human biotinylated His/Avi/SUMO/FLAG-tagged BCL6 BTB domain (5 to 129 amino acid residues) C8Q/C67R/C84N triple mutant expressed in Escherichia coli BL21 (DE3) by STD-NMR spectroscopy
Method in brief: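 STD-NMR was run on a sample of 400 μM ligand with 20 μM BCL6 BTB at 15 °C, using 32 scans. On- and off-resonance saturation was at 0.4 and 30 ppm, with 2.0 s total saturation. Binding was read as signal decrease on on-resonance irradiation.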

[4] = tested on: B-cell lymphoma 6 protein (Homo sapiens), P41182 [C8Q,C67R,C84N]; assay: Inhibition of BCoR peptide binding to human biotinylated His/Avi/SUMO/FLAG-tagged BCL6 BTB domain (5 to 129 amino acid residues) C8Q/C67R/C84N triple mutant expressed in Escherichia coli BL21 (DE3) by SPR competition assay
[5] = target: T1, B-cell lymphoma 6 protein; assay: Binding affinity to 6His-tagged human BCL6 BTB domain (7 to 128 amino acid residues) expressed in Escherichia coli Rosetta (DE3) after 1 min by fluorescence polarization assay
[6] = tested on: B-cell lymphoma 6 protein (Homo sapiens), P41182 [C8Q,C67R,C84N]; assay: (§1) Binding affinity to human biotinylated Avi-tagged BCL6 BTB domain C8Q/C67R/C84N triple mutant expressed in Escherichia coli BL21 (DE3) using 5 % DMSO by SPR analysis
Method in brief: (§2)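 SPR (Biacore 4000) binding of BCoR peptide to immobilized wild-type or Cys-mutant BTB in running buffer containing 1%, 3% or 5% DMSO. Peptide ran from a top concentration of 100 μM in 2-fold dilutions. KD and Rmax were fitted from equilibrium response against peptide concentration.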

[7] = target: T2, B-cell lymphoma 6 protein (Homo sapiens, UniProt P41182, C67R/C84N/C8Q); assay: as §1; method in brief: as §2
[8] = tested on: B-cell lymphoma 6 protein (Homo sapiens), P41182 [C8Q,C67R,C84N]; assay: (§3) Binding affinity to human biotinylated Avi-tagged BCL6 BTB domain C8Q/C67R/C84N triple mutant expressed in Escherichia coli BL21 (DE3) using 3 % DMSO by SPR analysis; method in brief: as §2
[9] = target: T2, B-cell lymphoma 6 protein; assay: as §3; method in brief: as §2
[10] = target: T1, B-cell lymphoma 6 protein; assay: Binding affinity to wild-type human biotinylated Avi-tagged BCL6 BTB domain (5 to 129 amino acid residues) expressed in Escherichia coli BL21 (DE3) using 5 % DMSO by SPR analysis; method in brief: as §2
[11] = target: T1, B-cell lymphoma 6 protein; assay: Binding affinity to coupled wild-type human biotinylated Avi-tagged BCL6 BTB domain (5 to 129 amino acid residues) expressed in Escherichia coli BL21 (DE3) by SPR analysis
Method in brief: (§4)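 Biacore 4000 SPR. Biotinylated BTB (mutant or wild-type) was captured, and wild-type was also amine-coupled on a separate spot, with NeutrAvidin detected as a reference spot. Responses were referenced between spots. Fragments were run from a top concentration of 1 mM in 2-fold dilutions. KD came from equilibrium response plotted against concentration, with BCoR peptide (100 μM) as the positive control.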

[12] = tested on: B-cell lymphoma 6 protein (Homo sapiens), P41182 [C8Q,C67R,C84N]; assay: (§5) Binding affinity to human biotinylated Avi-tagged BCL6 BTB domain C8Q/C67R/C84N triple mutant expressed in Escherichia coli BL21 (DE3) using 1 % DMSO by SPR analysis; method in brief: as §2
[13] = target: T2, B-cell lymphoma 6 protein; assay: as §5; method in brief: as §2
[14] = target: T1, B-cell lymphoma 6 protein; assay: Binding affinity to wild-type human biotinylated Avi-tagged BCL6 BTB domain (5 to 129 amino acid residues) expressed in Escherichia coli BL21 (DE3) using 3 % DMSO by SPR analysis; method in brief: as §2
[15] = target: T2, B-cell lymphoma 6 protein; assay: Binding affinity to captured human biotinylated Avi-tagged BCL6 BTB domain (5 to 129 amino acid residues) C8Q/C67R/C84N triple mutant expressed in Escherichia coli BL21 (DE3) by SPR analysis; method in brief: as §4
[16] = target: T1, B-cell lymphoma 6 protein; assay: Binding affinity to wild-type human biotinylated Avi-tagged BCL6 BTB domain (5 to 129 amino acid residues) expressed in Escherichia coli BL21 (DE3) using 1 % DMSO by SPR analysis; method in brief: as §2

O=C(O)CC(C(=O)O)N1C(=O)/C(=C2/C(=O)Nc3ccc(Br)cc32)SC1=S (stereo not drawn) showed a Kd [1] of 129 µM.

Nc1nccc(Nc2ccccc2)n1 gave a Kd [2] of 3000 µM.

With O=C1Cc2cc(Nc3ncncc3Cl)ccc2N1 the Kd [2] was 9.3 µM.

Nc1ncc(F)c(Nc2ccccc2)n1 showed a Kd [2] of 180 µM.

For Nc1ncnc(Nc2ccccc2)n1, the Activity [3] was “Active” and the inhibition [4] was “Active”.

With CO[C@H]1/C=C/O[C@@]2(C)Oc3c(C)c(O)c4c(O)c(cc(O)c4c3C2=O)NC(=O)/C(C)=C\C=C\[C@H](C)[C@H](O)[C@@H](C)[C@@H](O)[C@@H](C)[C@H](OC(C)=O)[C@@H]1C [RIFAMYCIN] the Kd [5] was 1 mM.

Ac-RSEIISTAPSSWVVPPK-OH was tested, and the Activity [2] was “Dose-dependent effect”, the Kd [2] was 17 µM and the Rmax [6] was 304 RU. The Kd [7] was 25 µM, the Rmax [8] was 302 RU and the Kd [9] was 21 µM. The Kd [10] was 12 µM, the Rmax [10] was 243 RU and the Kd [11] was 14 µM. It also gave an Rmax [12] of 311 RU, a Kd [13] of 17 µM and a Kd [14] of 9.3 µM. The Rmax [14] was 242 RU, the Kd [15] was 40 µM and the Kd [16] was 7.5 µM. For the same compound, the Rmax [16] was 245 RU.
